Laboratory results reported in ChEMBL document CHEMBL3407343, “Functionalized tetrahydro-1H-pyrido[4,3-b]indoles: a novel chemotype with Sirtuin 2 inhibitory activity” (Eur J Med Chem, 2015).
Active and inactive are the calls of the source. The rule behind the calls is not given here.

Key:
[1] = target: T1, NAD-dependent protein deacetylase sirtuin-1 (Homo sapiens) (UniProt Q96EB6); assay: Inhibition of human recombinant SIRT1 assessed as deacetylation of N-acetyl lysine residue in p53 (317 to 320) at 10 uM after 30 mins by luciferase-mediated luminescence assay relative to control
T1 sequence (whole entry): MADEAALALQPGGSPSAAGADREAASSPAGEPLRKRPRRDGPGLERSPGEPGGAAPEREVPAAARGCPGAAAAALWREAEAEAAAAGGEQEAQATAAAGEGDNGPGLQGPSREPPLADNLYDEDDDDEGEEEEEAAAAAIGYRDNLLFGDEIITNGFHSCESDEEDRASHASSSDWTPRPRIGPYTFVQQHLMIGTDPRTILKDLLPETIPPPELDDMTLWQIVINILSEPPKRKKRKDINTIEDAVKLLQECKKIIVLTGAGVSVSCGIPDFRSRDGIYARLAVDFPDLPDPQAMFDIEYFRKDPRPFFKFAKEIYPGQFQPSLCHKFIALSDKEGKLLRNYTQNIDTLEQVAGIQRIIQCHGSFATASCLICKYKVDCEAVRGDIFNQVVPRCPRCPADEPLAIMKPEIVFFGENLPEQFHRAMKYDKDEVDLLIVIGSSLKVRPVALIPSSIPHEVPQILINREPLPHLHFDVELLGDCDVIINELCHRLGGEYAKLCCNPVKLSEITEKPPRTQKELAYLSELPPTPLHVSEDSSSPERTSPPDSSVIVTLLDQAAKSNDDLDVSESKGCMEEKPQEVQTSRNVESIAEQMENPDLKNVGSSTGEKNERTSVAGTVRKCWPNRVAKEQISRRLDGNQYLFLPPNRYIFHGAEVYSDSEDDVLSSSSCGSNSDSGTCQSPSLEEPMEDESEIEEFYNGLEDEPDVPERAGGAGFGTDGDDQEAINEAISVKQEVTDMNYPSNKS
In short: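 Recombinant human SIRT1 at 0.1 unit/well, with the enzyme amount chosen from the mid-linear range of a signal-to-noise titration, in Sirt-Glo buffer. Serially diluted inhibitor in DMSO covers a 10^3-fold range, with 2.5% DMSO final. The single-point screen is at a fixed 10 µM. Enzyme and inhibitor were agitated 30 min at 25 °C, then Sirt-Glo reagent added and shaken another 30 min at 25 °C before luminescence was read. Activity is % of the enzyme-only control after blank subtraction. IC50 comes from a sigmoidal fit of % activity against log concentration, run in triplicate across ≥2 independent experiments.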

Homo sapiens [2] = species on record: Homo sapiens; assay: Inhibition of protease (unknown origin) using deacetylated peptide as substrate assessed as luminescence at 10 uM after 30 mins relative to control; parameters: scale not given: the % may be the effect or the level left
In short: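 Counter-screen without sirtuin: compound from DMSO stock diluted in Sirt-Glo buffer, then Sirt-Glo reagent added carrying non-acetylated control peptide. DMSO was 2.5% v/v. Mixed by shaking 30 min at 25 °C, then luminescence read. Result is % of control (peptide plus reagent in vehicle) after subtracting the vehicle-only blank.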

Homo sapiens [3] = species on record: Homo sapiens; assay: Inhibition of protease (unknown origin) using deacetylated peptide as substrate assessed as luminescence at 25 uM after 30 mins relative to control; parameters: scale not given: the % may be the effect or the level left
[4] = Inhibition of luciferase (unknown origin) using deacetylated peptide as substrate assessed as luminescence at 100 uM after 30 mins relative to control; parameters: scale not given: the % may be the effect or the level left
[5] = target: T2, NAD-dependent protein deacetylase sirtuin-2 (Homo sapiens) (UniProt Q8IXJ6); assay: (§1) Non-competitive inhibition of human recombinant SIRT2 using Z-QPK(Me)2K(Ac) as substrate assessed as decrease in maximal enzyme activity preincubated for 60 mins followed by substrate addition measured after 30 mins by double-reciprocal plot analysis in presence of 5 mM NAD+
T2 sequence (whole entry): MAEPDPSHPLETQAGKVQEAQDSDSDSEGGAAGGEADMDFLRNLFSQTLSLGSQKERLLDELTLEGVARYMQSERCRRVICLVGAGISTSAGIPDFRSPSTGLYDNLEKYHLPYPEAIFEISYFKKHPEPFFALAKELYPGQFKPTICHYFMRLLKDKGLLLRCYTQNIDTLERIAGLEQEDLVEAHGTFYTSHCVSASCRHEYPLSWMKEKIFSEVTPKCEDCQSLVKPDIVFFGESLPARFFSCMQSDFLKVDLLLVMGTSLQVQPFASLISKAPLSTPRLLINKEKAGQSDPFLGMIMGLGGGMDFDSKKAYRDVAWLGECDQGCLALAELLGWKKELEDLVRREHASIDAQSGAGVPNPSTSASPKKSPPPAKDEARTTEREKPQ
In short: (§2)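 Recombinant human SIRT2 at 0.2 unit/well, preincubated 60 min at 25 °C (400 rpm) with inhibitor at four levels including zero, 2.5% DMSO. Detection reagent (acetylated Z-QPK(Me)2K(Ac)-aminoluciferin, NAD and developer) was premixed 60 min at 37 °C, added, and incubated 30 min at 25 °C before luminescence was read. For line 17, substrate was varied (4.12–333.3 µM) at fixed NAD. For line 16, NAD was varied (four levels) at 38.5 µM substrate. Double-reciprocal plots were made, and their slopes replotted against inhibitor concentration for apparent Ki.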

[6] = target: T3, NAD-dependent protein deacetylase sirtuin-2 (Homo sapiens, UniProt Q8IXJ6); assay: as §1; details: read-out: Ki(app); in short: as §2
T3 sequence (Q8IXJ6 whole entry): T2 sequence (whole entry)

MDA-MB-231 [7] = assay: Growth inhibition of human MDA-MB-231 cells after 72 hrs by MTS assay; format: functional, cell-based; details: MDA-MB-231, 72 h
In short: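 Cells in DMEM with 10% heat-treated FBS and penicillin/streptomycin, subcultured at 85–90% confluence and used within 15 passages. Seeded 2500 cells/well and grown 24 h, then compound was added (0.5% v/v DMSO final) for 72 h at 37 °C, 5% CO2. MTS was added for 4 h in the dark and absorbance read at 490 nm. Viability is corrected for compound and vehicle blanks.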

[8] = target: T2, NAD-dependent protein deacetylase sirtuin-2 (Homo sapiens); assay: (§3) Non-competitive inhibition of human recombinant SIRT2 using Z-QPK(Me)2K(Ac) as substrate assessed as decrease in maximal enzyme activity preincubated for 60 mins followed by substrate addition measured after 30 mins by double-reciprocal plot analysis in presence of 185 to 5000 uM NAD+; in short: as §2
[9] = target: T3, NAD-dependent protein deacetylase sirtuin-2; assay: as §3; details: read-out: Ki(app); in short: as §2
[10] = target: T2, NAD-dependent protein deacetylase sirtuin-2 (Homo sapiens); assay: Inhibition of SIRT2 in human MDA-MB-231 cells assessed as increase in acetylated p53 at Lys382 and alpha-tubulin level at 2 to 4 uM after 24 hrs by Western blot analysis; format: cell-based
In short: (§4)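 Cells seeded at 50,000 cells/mL in high-glucose DMEM containing compound (0.5% v/v DMSO) and incubated at 37 °C, 5% CO2: HepG2 6 h, MDA-MB-231 24 h. Washed cells were lysed on ice ≥20 min in Tris/NaCl/EDTA/Triton buffer with protease and phosphatase inhibitors, then protein measured by Bradford. SDS-PAGE blots were probed overnight at 4 °C with primary antibodies and detected by HRP/ECL, with re-probing after stripping. Each blot was repeated ≥3 times.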

MDA-MB-231 [11] = assay: Induction of apoptosis in human MDA-MB-231 cells assessed as upregulation of cleaved caspase-3 protein expression at 2 to 8 uM after 24 hrs by Western blot analysis; format: functional, cell-based; in short: as §4
MDA-MB-231 [12] = assay: Induction of apoptosis in human MDA-MB-231 cells assessed as upregulation of cleaved PARP protein expression at 2 to 8 uM after 24 hrs by Western blot analysis; format: functional, cell-based; in short: as §4

inhibition [1]: 48.5%
Activity (Homo sapiens [2]): 96.5%
Activity (Homo sapiens [3]): 94.9%
Activity [4]: 94.3%
inhibition [5]: Dose-dependent effect
Ki [6]: 2280 nM
IC50 (MDA-MB-231 [7]): 2100 nM
inhibition [8]: Dose-dependent effect
Ki [9]: 3700 nM
inhibition [10]: Active
Structure (SMILES): CCCCCCCCn1c2c(c3cc(-c4ccc(S(C)(=O)=O)cc4)ccc31)CNCC2
Activity (MDA-MB-231 [11]): Active
Activity (MDA-MB-231 [12]): Active
